Here are results for 21 compounds from ChEMBL document CHEMBL1154335, “2-(3-Thienyl)-5,6-dihydroxypyrimidine-4-carboxylic acids as inhibitors of HCV NS5B RdRp” (Bioorg Med Chem Lett, 2009).

For data set [1], the system named is Hepatitis C virus. Kind of data set: Inhibition of HCV con1 Cdelta55 NS5B polymerase G152E mutant. It counts as functional, Hepacivirus hominis. As to conditions: isolate Con1. The essentials:
(§1)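 IC50 determined on isolated recombinant NS5B polymerase carrying a single P156S or G152E substitution. These substitutions were identified in replicon colonies selected with […]. Wild-type enzyme was run alongside as the reference.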

For data set [2], the system named is Hepatitis C virus. Kind of data set: Inhibition of wild type HCV con1 Cdelta55 NS5B polymerase. In kind it is functional, Hepacivirus hominis. The note with it: isolate Con1. The method, boiled down: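 Recombinant NS5B truncated by 55 C-terminal residues (ΔC55), genotype 1b HCV; IC50 determined from enzyme inhibition.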
Data set [3] relates to Hepatitis C virus. Kind of data set: Inhibition of HCV con1 Cdelta55 NS5B polymerase P156S mutant. In kind it is functional, Hepacivirus hominis. As to conditions: isolate Con1. The essentials: as §1
Data set [4] relates to Hepatitis C virus. Kind of data set: Inhibition of HCV1b Cdelta55 NS5B polymerase. It counts as functional, organism-based, Hepatitis C virus subtype 1b.
For data set [5], the system named is Hepatitis C virus. Kind of data set: Antiviral activity against Hepatitis C virus subtype 1b infected in human HuH7 cells by replicon assay. It counts as functional, organism-based, Hepacivirus hominis. The note with it: genotype 1b, Huh-7.
The test system of data set [6] is Hepatitis C virus. Kind of data set: Antiviral activity against Hepatitis C virus subtype 2a infected in human HuH7 cells by replicon assay. It counts as functional, organism-based, Hepacivirus hominis, genotype 2a, Huh-7. The method, boiled down:
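Full-length HCV genotype 2a infectivity assay; EC50 determined.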
Background: In antiviral work, replicon cells carry a viral genome segment that copies itself.

In data set [7] the test system is Hepatitis C virus. Kind of data set: Inhibition of HCV2a Cdelta21 NS5B polymerase. It counts as functional, Hepatitis C virus subtype 2a.
The nature of data set [8]: Oral bioavailability in rat at 3 mg/kg. It counts as ADME, organism-based. The note with it: in vivo. The essentials: (§2)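 Rat, oral dose of 3 mg/kg; plasma exposure (AUC) measured and oral bioavailability derived.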
A short description of data set [9]: Volume of distribution in rat at 3 mg/kg, iv. It counts as ADME, organism-based. Further details: dose 3 mg/kg, route intravenous. As to conditions: in vivo. The essentials:
(§3)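 Rat, single intravenous dose of 3 mg/kg; plasma sampled for half-life, volume of distribution and turnover (clearance).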

Data set [10] is described as follows: Metabolic stability in rat assessed as compound turnover at 3 mg/kg, iv. It counts as ADME, organism-based. The note with it: in vivo, read-out: Stability. On the set-up: dose 3 mg/kg, route intravenous. The method, boiled down:
as §3

Data set [11] can be described thus: AUC in rat plasma at 3 mg/kg, po. In kind it is ADME, organism-based. On the set-up: dose 3 mg/kg, route oral. The essentials: as §2
For data set [12], the system named is Hepatitis C virus. Kind of data set: Inhibition of HCV1b Cdelta21 NS5B polymerase. It counts as functional, Hepatitis C virus subtype 1b.
Data set [13] in a line: Inhibition of HCV3a Cdelta21 NS5B polymerase. On the set-up: species or system Hepatitis C virus subtype 3a.
Data set [14] is described as follows: Protein binding in rat serum. It counts as ADME, cell-free. The note with it: read-out: PB. The essentials:
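Binding to rat serum proteins measured.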

Data set [15] can be described thus: Bioavailability in intramuscular dosed rat. It counts as ADME, organism-based. The note with it: in vivo, im. The method, boiled down: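 Rat, intramuscular administration; plasma exposure measured to derive bioavailability.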
Data set [16] in a line: Half life in rat plasma at 3 mg/kg, iv. On the set-up: dose 3 mg/kg, route intravenous. In kind it is ADME, organism-based. The method, boiled down: as §3
A short description of data set [17]: Inhibition of HCV2b Cdelta21 NS5B polymerase. On the set-up: species or system Hepatitis C virus subtype 2b.
The mark [18] stands for this setting: Hepatitis C virus, genotype 2a, Huh-7.

pEC50, pIC50: −log10 of the molar value. “And” between values parts separate entries of the source, which are not always exact repeats. Identical values can stand only once. Bounds are passed on as bounds.

For the compound `O=C(NCc1ccccc1Cl)Nc1ccsc1-c1nc(O)c(O)c(C(=O)O)n1`, the results for the pIC50 in [1], in data set [2] and in [3] were 6.10, 6.74 and 6.77, respectively.

Regarding `O=C(NCc1ccccc1)Nc1cscc1-c1nc(O)c(O)c(C(=O)O)n1`, in data set [4], the pIC50 – broadly, −log10 of the IC50, conventionally taken in molar units – was 6.06.

As to `O=C(NCc1ccccc1Cl)Nc1cscc1-c1nc(O)c(O)c(C(=O)O)n1`, in data set [4], the pIC50 was 6.59.

As for `O=C(Nc1cscc1-c1nc(O)c(O)c(C(=O)O)n1)NS(=O)(=O)c1ccccc1Br`, the pIC50 was 6.40 in [1], 7.22 in data set [2], 7.15 in [3] and 7.13 in [4]. Also, the pEC50 – broadly, the EC50 on a negative log10 scale, so that one unit is a factor of ten – in data set [5] was 5.47.

In [4], `O=C(Nc1sccc1-c1nc(O)c(O)c(C(=O)O)n1)OCc1ccccc1` gave a pIC50 of 6.46.

`O=C(Nc1cscc1-c1nc(O)c(O)c(C(=O)O)n1)NS(=O)(=O)c1cccc(Br)c1` gave a pEC50 in data set [5] of 4.43. The pIC50 in [4] was 7.42.

`O=C(Cc1ccccc1Cl)Nc1cscc1-c1nc(O)c(O)c(C(=O)O)n1` had a pIC50 in data set [4] of 5.58.

Consider `O=C(Nc1cscc1-c1nc(O)c(O)c(C(=O)O)n1)NS(=O)(=O)c1ccccc1Cl`, for which the pEC50 in [5] was 5.59; in [6] (setting [18]), 5.18. For the same compound, the pIC50 in data set [4] was 7.11.

In data set [4], `O=C(O)c1nc(-c2ccsc2)nc(O)c1O` showed a pIC50 of 5.21.

For `Cn1c(-c2cccs2)nc(C(=O)O)c(O)c1=O`, the pIC50 in [1] was 5.49; in data set [2], 5.34; in data set [3] it was 5.25.

On to `CS(=O)(=O)NC(=O)Nc1cscc1-c1nc(O)c(O)c(C(=O)O)n1`, for which the pIC50 in [4] is 6.37.

In data set [4], `O=C(Nc1cscc1-c1nc(O)c(O)c(C(=O)O)n1)OCc1ccccc1` had a pIC50 of 6.49.

`O=C(Nc1cscc1-c1nc(O)c(O)c(C(=O)O)n1)NS(=O)(=O)c1cccc2ccccc12`: the pIC50 in [7] was 8.68; in data set [1] it was 6.52; in data set [2], 7.40; in data set [12], 8.25; in data set [13] it was 8.41; in data set [4], 7.44. In data set [17], this compound gave a pIC50 of 8.24. The bioavailability (commonly the share of a dose that reaches the circulation, judged against a reference dose that is usually intravenous) is 2% in data set [8] and 89% in data set [15]. For the same compound, the Vd (as a rule, a proportionality between amount in the body and measured concentration, not a real space) in [9] came to 0.1 L/kg. In addition, in [10], the clearance amounted to 0.012 L/h/kg. Further, the AUC (in general, the area under the concentration-time curve, a measure of exposure) in data set [11] is 3.3 µM·h. In addition, the pEC50 is 5.44 in data set [5]; 5.43 and 5.02 in data set [6] (huh-7). The fraction unbound in data set [14] is less than 0.01. Further, the half-life (as a rule, the time needed for the level to fall by half in the phase considered) in [16] was 15 h.

`O=C(Nc1cscc1-c1nc(O)c(O)c(C(=O)O)n1)NS(=O)(=O)c1ccc(Cl)cc1` showed a pEC50 in [5] of 4.59. In data set [4], this compound showed a pIC50 of 7.07.

`O=C(Nc1cscc1-c1nc(O)c(O)c(C(=O)O)n1)NS(=O)(=O)c1ccc2ccccc2c1`: the pEC50 in data set [5] was 4.49. The pIC50 in [4] is 7.32.

Compound `O=C(O)c1nc(-c2ccccc2)nc(O)c1O` showed a pIC50 in data set [4] of 4.52.

As to `CC(C)(C)OC(=O)Nc1cscc1-c1nc(O)c(O)c(C(=O)O)n1`, the pIC50 in data set [4] was 5.08.

`O=C(Nc1cscc1-c1nc(O)c(O)c(C(=O)O)n1)NS(=O)(=O)c1ccccc1` showed a pEC50 in data set [5] of 4.49. In data set [4], this compound had a pIC50 of 7.21.

On to `O=C(Nc1cscc1-c1nc(O)c(O)c(C(=O)O)n1)NS(=O)(=O)c1cccc(Cl)c1Cl`, for which the pEC50 in data set [5] is 5.62; in data set [6] (setting [18]), 5.31. For the same compound, the pIC50 in data set [4] is 7.92.

With `Cc1ccccc1S(=O)(=O)NC(=O)Nc1cscc1-c1nc(O)c(O)c(C(=O)O)n1`, the pEC50 in data set [5] was 4.80. The compound also showed a negative logarithm of the IC50 (pIC50) in [4] of 7.33.

Turning to `O=C(O)c1nc(-c2cccs2)nc(O)c1O`, the negative logarithm of the IC50 (pIC50) in [4] is 5.59.
